Assay results taken from ChEMBL document CHEMBL4406847, “Tryptoline-based benzothiazoles re-sensitize MRSA to β-lactam antibiotics” (Bioorg Med Chem, 2019).
Converted amounts (≈) assume the structure as drawn. The source made the active and inactive calls. The calls are words filed in the database; no cut-off is given here.

How the values were obtained:
Staphylococcus aureus [1] = experiment: Potentiation of cefuroxime induced antibacterial activity against methicillin resistant Staphylococcus aureus NR-46411 assessed as minimum resensitizing concentration after 18 hrs by broth microdilution method; type: functional; details: NR-46411, 18 h, read-out: MEC
Summary of the method: (§1)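 Compound titrated with cefuroxime, using the same method as the cefazolin MRC; MRC is the lowest compound concentration preventing overnight growth, in μg/mL.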

Staphylococcus aureus [2] = experiment: Antibacterial activity against methicillin resistant Staphylococcus aureus ATCC BAA-1764 after 18 hrs by broth microdilution method; type: functional; details: ATCC BAA-1764, 18 h
Summary of the method: (§2)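 Compound alone, MIC by standard CLSI broth microdilution; lowest concentration with no growth, reported in μg/mL; confirmed in triplicate.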

Staphylococcus aureus [3] = experiment: Potentiation of cefuroxime induced antibacterial activity against methicillin resistant Staphylococcus aureus NRS384 assessed as minimum resensitizing concentration after 18 hrs by broth microdilution method; type: functional; details: NRS384, 18 h, read-out: MEC; summary of the method: as §1
Staphylococcus aureus [4] = experiment: Potentiation of cefuroxime mediated antibacterial activity against methicillin resistant Staphylococcus aureus NRS100 assessed as minimum resensitizing concentration after 18 hrs by broth microdilution method; type: functional; details: NRS100, 18 h, read-out: MEC; summary of the method: as §1
Staphylococcus aureus [5] = experiment: Potentiation of cefazolin induced antibacterial activity against methicillin resistant Staphylococcus aureus NRS384 assessed as minimum resensitizing concentration after 18 hrs by broth microdilution method; type: functional; details: NRS384, 18 h, read-out: MEC
Summary of the method: (§3)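 Compound titrated in the presence of cefazolin at its CLSI breakpoint (8 μg/mL); MRC is the compound concentration at which no overnight growth occurs, in μg/mL; confirmed in triplicate.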

Staphylococcus aureus [6] = experiment: Potentiation of cefazolin induced antibacterial activity against methicillin resistant Staphylococcus aureus NRS100 assessed as minimum resensitizing concentration after 18 hrs by broth microdilution method; type: functional; details: NRS100, 18 h, read-out: MEC; summary of the method: as §3
Staphylococcus aureus [7] = experiment: Potentiation of cefazolin induced antibacterial activity against methicillin resistant Staphylococcus aureus ATCC BAA-44 assessed as minimum resensitizing concentration after 18 hrs by broth microdilution method; type: functional; details: ATCC BAA-44, 18 h, read-out: MEC; summary of the method: as §3
Staphylococcus aureus [8] = experiment: Potentiation of cefazolin induced antibacterial activity against Staphylococcus aureus ATCC BAA-1683 assessed as minimum resensitizing concentration after 18 hrs by broth microdilution method; type: functional; details: ATCC BAA-1683, 18 h, read-out: MEC
Summary of the method: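 MRSA BAA-1683 grown overnight with cefazolin held at its CLSI breakpoint, 8 μg/mL, plus varying analogue; MRC = analogue concentration giving no overnight growth; confirmed in triplicate.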

Staphylococcus aureus [9] = experiment: Potentiation of cefuroxime induced antibacterial activity against methicillin resistant Staphylococcus aureus ATCC BAA-1764 assessed as minimum resensitizing concentration after 18 hrs by broth microdilution method; type: functional; details: ATCC BAA-1764, 18 h, read-out: MEC; summary of the method: as §1
Staphylococcus aureus [10] = experiment: Potentiation of cefazolin induced antibacterial activity against methicillin resistant Staphylococcus aureus NR-46411 assessed as minimum resensitizing concentration after 18 hrs by broth microdilution method; type: functional; details: NR-46411, 18 h, read-out: MEC; summary of the method: as §3
Staphylococcus aureus [11] = experiment: Potentiation of cefazolin induced antibacterial activity against methicillin resistant Staphylococcus aureus ATCC BAA-1764 assessed as minimum resensitizing concentration after 18 hrs by broth microdilution method; type: functional; details: ATCC BAA-1764, 18 h, read-out: MEC; summary of the method: as §3
Staphylococcus aureus [12] = experiment: Potentiation of cefuroxime induced antibacterial activity against Staphylococcus aureus ATCC BAA-1683 assessed as minimum resensitizing concentration after 18 hrs by broth microdilution method; type: functional; details: ATCC BAA-1683, 18 h, read-out: MEC
Summary of the method: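 MRSA BAA-1683 grown overnight with cefuroxime plus varying analogue, method as for cefazolin MRC (antibiotic at CLSI breakpoint); MRC = analogue concentration giving no overnight growth; confirmed in triplicate.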

[13] = (§4) Cytotoxicity against human HeLa cells assessed as cell growth inhibition measured after 24 hrs by Celltiter Glo luminescent assay; type: cell-based; details: HeLa cells
Staphylococcus aureus [14] = experiment: Ratio of MIC for antibacterial activity against methicillin resistant Staphylococcus aureus ATCC BAA-44 to MEC for potentiation of cefazolin induced antibacterial activity against methicillin resistant Staphylococcus aureus ATCC BAA-44; type: functional
Summary of the method: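 Compound MIC alone (CLSI broth microdilution) divided by its MRC with cefazolin at the 8 μg/mL breakpoint, both against MRSA BAA-44; each confirmed in triplicate.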

Staphylococcus aureus [15] = experiment: Antibacterial activity against methicillin resistant Staphylococcus aureus ATCC BAA-44 after 18 hrs by broth microdilution method; type: functional; details: ATCC BAA-44, 18 h; summary of the method: as §2
HeLa = experiment: as §4; type: cell-based; details: hela, 24 h
Staphylococcus aureus [16] = experiment: Antibacterial activity against methicillin resistant Staphylococcus aureus ATCC BAA-44 at 128 to 256 ug/ml after 18 hrs by broth microdilution method; type: functional, organism-based

Nc1cc(Cl)c2nc(N3CCc4c([nH]c5ccc(Cl)cc45)C3)sc2c1
minimal effective concentration (Staphylococcus aureus [1]): < 0.25 µg/mL | MIC (Staphylococcus aureus [2]): > 32 µg/mL | minimal effective concentration (Staphylococcus aureus [3]): 4 µg/mL | minimal effective concentration (Staphylococcus aureus [4]): 4 µg/mL | minimal effective concentration (Staphylococcus aureus [5]): 4 µg/mL | minimal effective concentration (Staphylococcus aureus [6]): 4 µg/mL | minimal effective concentration (Staphylococcus aureus [7]): 2 µg/mL | minimal effective concentration (Staphylococcus aureus [8]): 1 µg/mL | minimal effective concentration (Staphylococcus aureus [9]): 32 µg/mL | minimal effective concentration (Staphylococcus aureus [10]): 0.5 µg/mL | minimal effective concentration (Staphylococcus aureus [11]): 0.5 µg/mL | minimal effective concentration (Staphylococcus aureus [12]): 8 µg/mL | GI50 at 24 h [13]: > 100 µg/mL

O=C(O)C1CN(c2nc3ccc(Cl)cc3s2)Cc2[nH]c3ccc(Cl)cc3c21 (racemic)
minimal effective concentration (Staphylococcus aureus [7]): 16 µg/mL | Ratio (Staphylococcus aureus [14]): 0 | MIC (Staphylococcus aureus [15]): 32 µg/mL (≈ 76.5 µM) | GI50 (HeLa): 65 µg/mL (≈ 155 µM)

FC(F)(F)c1ccc2nc(N3CCc4c([nH]c5ccc(Cl)cc45)C3)oc2c1
minimal effective concentration (Staphylococcus aureus [7]): > 64 µg/mL | Ratio (Staphylococcus aureus [14]): 0

Clc1ccc2nc(N3CCc4c([nH]c5ccc(Cl)cc45)C3)oc2c1
minimal effective concentration (Staphylococcus aureus [7]): > 64 µg/mL | Ratio (Staphylococcus aureus [14]): 0

Cc1nnc(SCC2=C(C(=O)O)N3C(=O)[C@@H](NC(=O)Cn4cnnn4)[C@H]3SC2)s1
Activity (Staphylococcus aureus [16]): Active

Clc1ccc2[nH]c3c(c2c1)CCN(c1nc2ccccc2o1)C3
minimal effective concentration (Staphylococcus aureus [7]): > 64 µg/mL | Ratio (Staphylococcus aureus [14]): 0

FC(F)(F)c1ccc(NC(=S)N2CCc3c([nH]c4ccc(Cl)cc34)C2)cc1
minimal effective concentration (Staphylococcus aureus [7]): 1 µg/mL | Ratio (Staphylococcus aureus [14]): 2 | MIC (Staphylococcus aureus [15]): 2 µg/mL (≈ 4.88 µM)

Clc1ccc2[nH]c3c(c2c1)CCN(c1nc2ccccc2s1)C3
minimal effective concentration (Staphylococcus aureus [7]): > 64 µg/mL | Ratio (Staphylococcus aureus [14]): 0

Clc1ccc2sc(N3CCc4c([nH]c5ccc(Cl)cc45)C3)nc2c1
minimal effective concentration (Staphylococcus aureus [7]): > 64 µg/mL | Ratio (Staphylococcus aureus [14]): 0

FC(F)(F)c1ccc2nc(N3CCc4c([nH]c5ccc(Cl)cc45)C3)sc2c1
minimal effective concentration (Staphylococcus aureus [7]): 0.5 µg/mL | MIC (Staphylococcus aureus [15]): > 64 µg/mL | GI50 (HeLa): 4.6 µg/mL (≈ 11.3 µM)

Clc1ccc2[nH]c3c(c2c1)CCN(c1nc2c(Cl)cccc2s1)C3
minimal effective concentration (Staphylococcus aureus [7]): 2 µg/mL | Ratio (Staphylococcus aureus [14]): 32 | MIC (Staphylococcus aureus [15]): > 64 µg/mL | GI50 (HeLa): 27.7 µg/mL (≈ 74 µM)

Clc1ccc2[nH]c3c(c2c1)CCN(c1nc2ccc(Br)cc2s1)C3
minimal effective concentration (Staphylococcus aureus [7]): 2 µg/mL | MIC (Staphylococcus aureus [15]): > 64 µg/mL | GI50 (HeLa): 5.1 µg/mL (≈ 12.2 µM)

Clc1ccc2[nH]c3c(c2c1)CCN(c1nc2c(Cl)c(Cl)c(Cl)cc2s1)C3
minimal effective concentration (Staphylococcus aureus [7]): 1 µg/mL | MIC (Staphylococcus aureus [15]): 2 µg/mL (≈ 4.51 µM) | GI50 (HeLa): 11.7 µg/mL (≈ 26.4 µM)

FC(F)(F)c1cccc2sc(N3CCc4c([nH]c5ccc(Cl)cc45)C3)nc12
minimal effective concentration (Staphylococcus aureus [7]): 1 µg/mL | Ratio (Staphylococcus aureus [14]): 32 | MIC (Staphylococcus aureus [15]): > 32 µg/mL | GI50 (HeLa): 8 µg/mL (≈ 19.6 µM)

S=C(Nc1ccc(Cl)cc1)N1CCc2c([nH]c3ccc(Cl)cc23)C1
minimal effective concentration (Staphylococcus aureus [7]): 2 µg/mL | Ratio (Staphylococcus aureus [14]): 2 | MIC (Staphylococcus aureus [15]): 4 µg/mL (≈ 10.6 µM)

FC(F)(F)c1cc(Br)cc2sc(N3CCc4c([nH]c5ccc(Cl)cc45)C3)nc12
minimal effective concentration (Staphylococcus aureus [7]): 0.5 µg/mL | MIC (Staphylococcus aureus [15]): 4 µg/mL (≈ 8.22 µM) | GI50 (HeLa): 5.9 µg/mL (≈ 12.1 µM)

CN(C)C(=O)C1CN(c2nc3ccc(Cl)cc3s2)Cc2[nH]c3ccc(Cl)cc3c21 (racemic)
minimal effective concentration (Staphylococcus aureus [7]): > 32 µg/mL | Ratio (Staphylococcus aureus [14]): 0

FC(F)(F)Oc1ccc(NC(=S)N2CCc3c([nH]c4ccc(Cl)cc34)C2)cc1
minimal effective concentration (Staphylococcus aureus [7]): 1 µg/mL | Ratio (Staphylococcus aureus [14]): 2

CN(C)CC1CN(c2nc3ccc(Cl)cc3s2)Cc2[nH]c3ccc(Cl)cc3c21 (racemic)
minimal effective concentration (Staphylococcus aureus [7]): 1 µg/mL | MIC (Staphylococcus aureus [15]): 2 µg/mL (≈ 4.64 µM) | GI50 (HeLa): 5.2 µg/mL (≈ 12.1 µM)

Clc1ccc2nc(N3CCc4c([nH]c5ccc(Cl)cc45)C3)sc2c1
minimal effective concentration (Staphylococcus aureus [7]): 2 µg/mL | Ratio (Staphylococcus aureus [14]): 32 | MIC (Staphylococcus aureus [15]): > 64 µg/mL | GI50 (HeLa): 13.2 µg/mL (≈ 35.3 µM)

FC(F)(F)Oc1ccc2nc(N3CCc4c([nH]c5ccc(Cl)cc45)C3)sc2c1
minimal effective concentration (Staphylococcus aureus [7]): 1 µg/mL | Ratio (Staphylococcus aureus [14]): 0 | GI50 (HeLa): 7.3 µg/mL (≈ 17.2 µM)

CO/N=C(\C(=O)N[C@@H]1C(=O)N2C(C(=O)O)=C(COC(N)=O)CS[C@H]12)c1ccco1
Activity (Staphylococcus aureus [16]): Active

Clc1cc(Cl)c2nc(N3CCc4c([nH]c5ccc(Cl)cc45)C3)sc2c1
minimal effective concentration (Staphylococcus aureus [7]): 1 µg/mL | MIC (Staphylococcus aureus [15]): 2 µg/mL (≈ 4.89 µM) | GI50 (HeLa): 16.1 µg/mL (≈ 39.4 µM)

COC(=O)C1CN(c2nc3ccc(Cl)cc3s2)Cc2[nH]c3ccc(Cl)cc3c21 (racemic)
minimal effective concentration (Staphylococcus aureus [7]): 1 µg/mL | Ratio (Staphylococcus aureus [14]): 32 | MIC (Staphylococcus aureus [15]): > 32 µg/mL | GI50 (HeLa): 6.6 µg/mL (≈ 15.3 µM)

Cc1ccc2nc(N3CCc4c([nH]c5ccc(Cl)cc45)C3)sc2c1
minimal effective concentration (Staphylococcus aureus [7]): > 64 µg/mL | Ratio (Staphylococcus aureus [14]): 0

Cl.Nc1cc(C(F)(F)F)c2nc(N3CCc4c([nH]c5ccc(Cl)cc45)C3)sc2c1
minimal effective concentration (Staphylococcus aureus [7]): 2 µg/mL | MIC (Staphylococcus aureus [15]): 16 µg/mL | GI50 (HeLa): 32 µg/mL
